Experimental data as given in ChEMBL document CHEMBL4334464, “From Phenylthiazoles to Phenylpyrazoles: Broadening the Antibacterial Spectrum toward Carbapenem-Resistant Bacteria” (J Med Chem, 2019).
≈ marks a conversion by molar mass, not a printed value. Calls of active or inactive are those of the source. No cut-off for these calls is given here.

Key:
[1] = system: Salmonella typhimurium; experiment: Antibacterial activity against Salmonella typhimurium ATCC 700720 after 18 to 20 hrs in aerobic condition by CLSI-based broth microdilution assay; format: functional, Salmonella enterica subsp. enterica serovar Typhimurium; conditions: Salmonella enterica
[2] = system: Klebsiella pneumoniae; experiment: Antibacterial activity against Klebsiella pneumoniae BAA-1706 clinical isolates after 18 to 20 hrs in aerobic condition by CLSI-based broth microdilution assay; format: functional
[3] = system: Salmonella enteritidis; experiment: Ratio of MBC to MIC for Salmonella enteritidis ATCC 13076 clinical isolates; format: functional, Salmonella enterica subsp. enterica serovar Enteritidis
[4] = system: Streptococcus pneumoniae; experiment: Antibacterial activity against methicillin-resistant Streptococcus pneumoniae ATCC 700677 clinical isolates after 18 to 20 hrs by CLSI-based broth microdilution assay; format: functional
[5] = system: Enterococcus faecalis; experiment: Antibacterial activity against vancomycin-resistant Enterococcus faecalis ATCC 51299 clinical isolates after 18 to 20 hrs in aerobic condition by CLSI-based broth microdilution assay; format: functional
[6] = Apparent permeability across apical to basolateral side in human Caco2 cells after 2 hrs by LC/MS/MS analysis; format: ADME, cell-based; conditions: Caco-2
[7] = Intrinsic clearance in human liver microsomes in absence of NADPH by LC/MS/MS analysis; format: ADME, Microsome; conditions: read-out: CLH
[8] = system: Acinetobacter baumannii; experiment: Antibacterial activity against Acinetobacter baumannii NR 17785 clinical isolates after 18 to 20 hrs in aerobic condition by CLSI-based broth microdilution assay; format: functional
[9] = system: Escherichia coli; experiment: Ratio of MBC to MIC for Escherichia coli BW25113 clinical isolates; format: functional
[10] = system: Escherichia coli; experiment: Ratio of MBC to MIC for Escherichia coli ATCC 25922 clinical isolates; format: functional
[11] = system: Escherichia coli; experiment: microbe, parasite or virus in culture; conditions: ATCC 1411
[12] = system: Staphylococcus epidermidis; experiment: Antibacterial activity against Staphylococcus epidermidis NRS101 after 18 to 20 hrs in aerobic condition by CLSI-based broth microdilution assay; format: functional
[13] = system: Streptococcus pneumoniae; experiment: Antibacterial activity against cephalosporin-resistant Streptococcus pneumoniae ATCC 51916 clinical isolates after 18 to 20 hrs by CLSI-based broth microdilution assay; format: functional
[14] = system: Acinetobacter baumannii; experiment: Ratio of MBC to MIC for Acinetobacter baumannii ATCC 19606 clinical isolates; format: functional, ATCC 19606 = CIP 70.34 = JCM 6841
[15] = system: Enterococcus faecium; experiment: Antibacterial activity against vancomycin-resistant Enterococcus faecium ATCC 700221 clinical isolates after 18 to 20 hrs in aerobic condition by CLSI-based broth microdilution assay; format: functional
[16] = system: Escherichia coli; experiment: Antimicrobial activity against Escherichia coli JW55031 harboring deltatolC mutant after 18 to 20 hrs in aerobic condition by CLSI protocol based broth microdilution assay; format: functional
[17] = Stability in human liver microsomes assessed as compound remaining incubated for 15 mins in presence of NADPH by LC/MS/MS analysis; format: ADME, Microsome; conditions: read-out: Stability
In short: (§1)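 Two independent runs (1st and 2nd) were done at each time point, and the mean percent remaining is reported. Incubations were run both with and without NADPH. Half-life and intrinsic clearance (Clint) were derived from the time-course data.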

[18] = system: Staphylococcus aureus; experiment: Ratio of MBC to MIC for Methicillin-sensitive Staphylococcus aureus NRS107 clinical isolates; format: functional
[19] = system: Escherichia coli; experiment: Ratio of MBC to MIC for Escherichia coli ATCC 35150 clinical isolates; format: functional
[20] = system: Shigella flexneri; experiment: Antibacterial activity against Shigella flexneri ATCC 9199 clinical isolates after 18 to 20 hrs in aerobic condition by CLSI-based broth microdilution assay; format: functional
[21] = system: Salmonella enteritidis; experiment: Antibacterial activity against Salmonella enteritidis ATCC 14028 clinical isolates after 18 to 20 hrs in aerobic condition by CLSI-based broth microdilution assay; format: functional, Salmonella enterica subsp. enterica serovar Enteritidis; conditions: Salmonella enterica
[22] = target: T1, Ditrans,polycis-undecaprenyl-diphosphate synthase ((2E,6E)-farnesyl-diphosphate specific) (Escherichia coli (strain K12)) (UniProt P60472); experiment: Inhibition of Escherichia coli UPPS using FPP/IPP as substrate preincubated for 30 mins followed by substrates addition and measured after 30 mins by malachite green reagent based assay
T1 sequence (whole entry): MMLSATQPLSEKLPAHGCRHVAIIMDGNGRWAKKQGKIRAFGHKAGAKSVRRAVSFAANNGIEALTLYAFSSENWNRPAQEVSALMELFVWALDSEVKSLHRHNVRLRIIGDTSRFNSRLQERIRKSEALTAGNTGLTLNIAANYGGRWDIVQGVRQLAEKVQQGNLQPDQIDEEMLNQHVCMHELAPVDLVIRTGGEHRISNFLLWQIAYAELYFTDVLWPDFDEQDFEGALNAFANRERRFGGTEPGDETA

[23] = Stability in human liver microsomes assessed as compound remaining incubated for 60 mins in presence of NADPH by LC/MS/MS analysis; format: ADME, Microsome; conditions: read-out: Stability; in short: as §1
[24] = system: Salmonella typhimurium; experiment: Ratio of MBC to MIC for Salmonella typhimurium ATCC 700720 clinical isolates; format: functional, Salmonella enterica subsp. enterica serovar Typhimurium
[25] = system: Listeria monocytogenes; experiment: Ratio of MBC to MIC for Listeria monocytogenes ATCC 19111 clinical isolates; format: functional
[26] = system: Acinetobacter baumannii; experiment: Antibacterial activity against Acinetobacter baumannii ATCC 19606 clinical isolates after 18 to 20 hrs in aerobic condition by CLSI-based broth microdilution assay; format: functional; conditions: ATCC 19606 = CIP 70.34 = JCM 6841
[27] = Stability in human liver microsomes assessed as compound remaining incubated for 15 mins in absence of NADPH by LC/MS/MS analysis; format: ADME, Microsome; conditions: read-out: Stability
[28] = system: Klebsiella pneumoniae; experiment: Antibacterial activity against Klebsiella pneumoniae BAA-1144 clinical isolates after 18 to 20 hrs in aerobic condition by CLSI-based broth microdilution assay; format: functional
[29] = system: Salmonella enteritidis; experiment: Ratio of MBC to MIC for Salmonella enteritidis ATCC 14028 clinical isolates; format: functional, Salmonella enterica subsp. enterica serovar Enteritidis
[30] = system: Streptococcus pneumoniae; experiment: Ratio of MBC to MIC for […] Streptococcus pneumoniae ATCC 700677 clinical isolates; format: functional
[31] = system: Staphylococcus aureus; experiment: Antibiofilm activity against methicillin-resistant Staphylococcus aureus NRS384-USA300 clinical isolates assessed as inhibition of biofilm formation at 0.5 times MIC incubated for 24 hrs by crystal violet staining based spectrophotometric method relative to control; format: functional
[32] = system: Staphylococcus aureus; experiment: Antibacterial activity against Methicillin-sensitive Staphylococcus aureus ATCC 6538 clinical isolates after 18 to 20 hrs in aerobic condition by CLSI protocol based broth microdilution assay; format: functional
[33] = system: Escherichia coli; experiment: Antibacterial activity against Escherichia coli ATCC 25922 clinical isolates after 18 to 20 hrs in aerobic condition by CLSI-based broth microdilution assay; format: functional
[34] = system: Listeria monocytogenes; experiment: Antibacterial activity against Listeria monocytogenes ATCC 19111 after 18 to 20 hrs in aerobic condition by CLSI-based broth microdilution assay; format: functional
[35] = Stability in human liver microsomes assessed as compound remaining incubated for 60 mins in absence of NADPH by LC/MS/MS analysis; format: ADME, Microsome; conditions: read-out: Stability; in short: as §1
[36] = system: Clostridioides difficile; experiment: Antibacterial activity against Clostridium difficile ATCC BAA 1870 incubated for 48 hrs in anaerobic condition by CLSI-based broth microdilution assay; format: functional; conditions: ATCC BAA 1870, 48 h
[37] = Half life in human liver microsomes in presence of NADPH by LC/MS/MS analysis; format: ADME, Microsome
[38] = system: Staphylococcus aureus; experiment: Antibacterial activity against Methicillin-resistant Staphylococcus aureus NRS123-USA400 clinical isolates after 18 to 20 hrs in aerobic condition by CLSI protocol based broth microdilution assay; format: functional
[39] = system: Salmonella enterica; experiment: Ratio of MBC to MIC for Salmonella enterica NR-170 clinical isolates; format: functional

In the case of `C/C(=N\NC(=N)N)c1cnn(-c2ccc(C#CC3CCCC3)cc2)c1C`, the MIC [1] is reported as 8 µg/mL (≈ 23 µM), the MIC [2] is reported as 4 µg/mL (≈ 11.5 µM) and the Ratio [3] is reported as “>=1”. It also gave an MIC [4] of 0.5 µg/mL (≈ 1.43 µM), an MIC [5] of 0.5 µg/mL (≈ 1.43 µM) and a Papp A→B at 2 h [6] of 0.01 ×10⁻⁶ cm/s. The microsomal CLint [7] was under 116 µL/min/mg, the MIC [8] was 4 µg/mL (≈ 11.5 µM) and the Ratio [9] was “>=1”. For the same compound, the Ratio [10] was “>=1”, the MIC [11] was 8 µg/mL (≈ 23 µM) and the MIC [12] was 1 µg/mL (≈ 2.87 µM). The MIC [13] was 1 µg/mL (≈ 2.87 µM), the Ratio [14] was “>=1” and the MIC [15] was 1 µg/mL (≈ 2.87 µM). For the same compound, the MIC [16] was 2 µg/mL (≈ 5.74 µM), the remaining at 0.25 h [17] was 93% and the Ratio [18] was “<=2”. The Ratio [19] was “>=1”, the MIC [20] was 8 µg/mL (≈ 23 µM) and the MIC [21] was 8 µg/mL (≈ 23 µM). The inhibition [22] was “inactive”, the remaining at 1 h [23] was 82% and the Ratio [24] was “>=1”. The Ratio [25] was under 3, the MIC [26] was 4 µg/mL (≈ 11.5 µM) and the remaining at 0.25 h [27] was 99%. The MIC [28] was 8 µg/mL (≈ 23 µM), the Ratio [29] was “>=1” and the Ratio [30] was under 3. The “inhibition (INH)” value [31] was 31%, the MIC [32] was 0.5 µg/mL (≈ 1.43 µM) and the MIC [33] was 4 µg/mL (≈ 11.5 µM). It also gave an MIC [34] of 0.5 µg/mL (≈ 1.43 µM), a remaining at 1 h [35] of 91% and an MIC [36] of 1 µg/mL (≈ 2.87 µM). For the same compound, the half-life [37] was 3.23 h, the MIC [38] was 2 µg/mL (≈ 5.74 µM) and the Ratio [39] was “>=1”.
